Experimental findings from ChEMBL document CHEMBL1143896, “Discovery of piperazinylimidazo[1,2-a]pyridines as novel S4 binding elements for orally active factor Xa inhibitors” (Bioorg Med Chem, 2008) are described below.

Series [1] concerns Plasma. Briefly: Anticoagulant potency in human plasma assessed as concentration required to double prothrombin time. It is filed as functional. The gist of the method: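 Compound in DMSO is added to normal human plasma (3% v/v) and preincubated 4 min at 37 °C. Clotting is started with thromboplastin and timed on an automatic coagulometer. Prolongation is measured against a DMSO control. The concentration that doubles clotting time comes from a least-squares regression, as a mean of duplicate measurements.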

Series [2] has as its target Coagulation factor X (Homo sapiens, UniProt P00742). Description: Inhibition of human factor 10a.
In series [3] the target is CYP3A4 (Homo sapiens, UniProt P08684). Briefly: Inhibition of human CYP3A4 at 10 uM. It is filed as ADME. The gist of the method:
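CYP3A4 from human B-lymphoblastoid cells expressing the enzyme (10 nM) is incubated with 100 µM testosterone and 10 µM compound for 30 min at 37 °C. 6β-Hydroxytestosterone is measured by HPLC-UV and reported as % inhibition.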

Series [4] has as its system Plasma. Briefly: Anticoagulant potency in ICR mouse plasma assessed as concentration required to double prothrombin time. The format is functional.
The subject of series [5] is Mus musculus. Briefly: Ex vivo anticoagulant potency in ICR mouse blood assessed as prothrombin time at 30 mg/kg, po after 1 hr relative to control. The format is functional. Put shortly: (§1)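 Male ICR mice (30–35 g) are fasted >12 h and dosed orally as a suspension in 0.5% methylcellulose; controls get vehicle. At 1 h, blood is drawn from the abdominal aorta under pentobarbital (50 mg/kg ip) into 3.8% citrate (9:1). Plasma is spun at 1000g for 10 min, preincubated 4 min at 37 °C, clotted with thromboplastin and timed. The read-out is the clotting-time ratio versus vehicle controls.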

Series [6] concerns Mus musculus. Briefly: Ex vivo anticoagulant potency in ICR mouse blood assessed as 1.1 times prolongation of prothrombin time at 30 mg/kg, po after 1 hr relative to control. The format is functional, organism-based. Also noted: dose 30 mg/kg. The gist of the method:
as §1

In series [7] the test system is Mus musculus. Briefly: Ex vivo anticoagulant potency in ICR mouse blood assessed as 1.4 times prolongation of prothrombin time at 100 mg/kg, po after 1 hr relative to control. The format is functional, organism-based. Also noted: dose 100 mg/kg. The gist of the method: as §1
Series [8] can be described thus: AUC in cynomolgus monkey at 3 mg/kg, po. It is filed as ADME, organism-based, Macaca fascicularis. Also noted: dose 3 mg/kg, route oral. The settings on record: plasma. Put shortly: (§2)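 Fasted male cynomolgus monkeys (n = 3) are dosed iv in DMA/PEG400 or orally as a 0.5% methylcellulose suspension. Femoral vein blood is taken up to 24 h (from 5 min iv, from 15 min po). Plasma is deproteinized with acetonitrile, diluted with 0.01 mol/L ammonium formate at pH 3.0, and measured by LC/MS/MS. Values are means ± SD of three.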

The nature of series [9]: Drug concentration in cynomolgus monkey at 0.3 mg/kg, iv after 5 mins. It is filed as ADME, organism-based, Macaca fascicularis. Also noted: dose 0.3 mg/kg, route intravenous. The conditions noted are these: in vivo, read-out: Drug uptake. The gist of the method: as §2
The target in series [10] is Plasma kallikrein (Homo sapiens, UniProt P03952). Briefly: Inhibition of human kallikrein after 30 mins. The gist of the method:
(§3)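 Human proteases are incubated with compound for 30 min at 37 °C. Enzyme and substrate pairs are: thrombin 0.080 U/mL with S-2366; trypsin 0.040 µg/mL with S-2222; plasmin 0.040 U/mL with S-2366; kallikrein 0.020 U/mL with S-2302; t-PA 4000 U/mL with S-2288. p-Nitroanilide release is followed continuously for 5 min at 405 nm. Ki comes from Lineweaver–Burk plots at varied substrate levels, as means of three determinations.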

The target in series [11] is Tissue-type plasminogen activator (Homo sapiens, UniProt P00750). Description: Inhibition of human tPA after 30 mins. The gist of the method: as §3
Tissue-type plasminogen activator, sequence (P00750 whole entry): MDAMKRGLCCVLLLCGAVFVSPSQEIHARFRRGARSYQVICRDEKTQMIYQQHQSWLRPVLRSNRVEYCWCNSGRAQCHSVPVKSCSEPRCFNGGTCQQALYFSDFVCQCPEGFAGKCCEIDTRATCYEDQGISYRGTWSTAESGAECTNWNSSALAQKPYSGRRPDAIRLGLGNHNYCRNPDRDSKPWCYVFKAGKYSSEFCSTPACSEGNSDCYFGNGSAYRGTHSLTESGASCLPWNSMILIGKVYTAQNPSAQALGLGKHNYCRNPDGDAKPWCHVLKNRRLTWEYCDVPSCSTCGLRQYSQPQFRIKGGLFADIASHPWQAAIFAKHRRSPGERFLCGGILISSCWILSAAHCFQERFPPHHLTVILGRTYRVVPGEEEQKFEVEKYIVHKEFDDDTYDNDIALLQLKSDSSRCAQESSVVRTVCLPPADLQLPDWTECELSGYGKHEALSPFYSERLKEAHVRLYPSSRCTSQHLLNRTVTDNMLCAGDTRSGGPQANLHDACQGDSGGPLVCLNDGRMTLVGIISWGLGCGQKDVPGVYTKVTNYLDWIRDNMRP
Series [12] deals with Prothrombin (Homo sapiens, UniProt P00734). Briefly: Inhibition of human thrombin after 30 mins. The gist of the method:
as §3

The nature of series [13]: Cmax in cynomolgus monkey at 3 mg/kg, po. More on the design: dose 3 mg/kg, route oral. It is filed as ADME, organism-based, Macaca fascicularis. The settings on record: in vivo. Put shortly: as §2
Series [14] in a line: Oral bioavailability in cynomolgus monkey at 3 mg/kg. It is filed as ADME, organism-based, Macaca fascicularis. The conditions noted are these: in vivo. The gist of the method:
as §2

The nature of series [15]: Total clearance in cynomolgus monkey at 0.3 mg/kg, iv. The format is ADME, organism-based, Macaca fascicularis. Also noted: dose 0.3 mg/kg, route intravenous. The settings on record: in vivo. Put shortly:
as §2

For series [16], the target named is Trypsin (Homo sapiens, UniProt P07477+P07478+P35030). Description: Inhibition of human trypsin after 30 mins. It is filed as protein assay. The gist of the method:
as §3

Series [17] can be described thus: Mean residence time in cynomolgus monkey at 3 mg/kg, po. It is filed as ADME, organism-based, Macaca fascicularis. Also noted: dose 3 mg/kg, route oral. The settings on record: in vivo. The gist of the method:
as §2

The nature of series [18]: Mean residence time in cynomolgus monkey at 0.3 mg/kg, iv. It is filed as ADME, organism-based, Macaca fascicularis. Also noted: dose 0.3 mg/kg, route intravenous. The settings on record: in vivo. Put shortly:
as §2

Series [19] can be described thus: Tmax in cynomolgus monkey at 3 mg/kg, po. It is filed as ADME, organism-based, Macaca fascicularis. The settings on record: in vivo. Also noted: dose 3 mg/kg, route oral. The gist of the method:
as §2

Series [20] has as its target Plasminogen (Homo sapiens, UniProt P00747). Briefly: Inhibition of human plasmin after 30 mins. The gist of the method: as §3
Series [21] in a line: Volume of distribution at steady state in cynomolgus monkey at 0.3 mg/kg, iv. It is filed as ADME, organism-based, Macaca fascicularis. The settings on record: in vivo, read-out: Vdss. More on the design: dose 0.3 mg/kg, route intravenous. The gist of the method: as §2
Series [22] can be described thus: AUC in cynomolgus monkey at 0.3 mg/kg, iv. It is filed as ADME, organism-based, Macaca fascicularis. Also noted: dose 0.3 mg/kg, route intravenous. The conditions noted are these: plasma. Put shortly:
as §2

Structures are written as SMILES. Active and inactive are the calls of the source. The rule behind the calls is not given here.

Coagulation factor X, sequence (P00742 41-179 limits assumed): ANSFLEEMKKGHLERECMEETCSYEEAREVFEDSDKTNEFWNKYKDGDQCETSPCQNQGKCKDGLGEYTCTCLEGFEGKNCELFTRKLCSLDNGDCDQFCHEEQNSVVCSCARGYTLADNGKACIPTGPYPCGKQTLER
Coagulation factor X, sequence (P00742 235-488 limits assumed): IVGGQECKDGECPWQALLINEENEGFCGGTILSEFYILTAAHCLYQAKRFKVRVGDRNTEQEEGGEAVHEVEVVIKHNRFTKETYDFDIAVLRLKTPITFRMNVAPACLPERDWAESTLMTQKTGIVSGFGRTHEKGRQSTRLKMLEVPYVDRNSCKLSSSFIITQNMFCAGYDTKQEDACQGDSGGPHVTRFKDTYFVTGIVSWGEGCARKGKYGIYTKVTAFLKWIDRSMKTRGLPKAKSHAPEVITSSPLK
CYP3A4, sequence (P08684 whole entry): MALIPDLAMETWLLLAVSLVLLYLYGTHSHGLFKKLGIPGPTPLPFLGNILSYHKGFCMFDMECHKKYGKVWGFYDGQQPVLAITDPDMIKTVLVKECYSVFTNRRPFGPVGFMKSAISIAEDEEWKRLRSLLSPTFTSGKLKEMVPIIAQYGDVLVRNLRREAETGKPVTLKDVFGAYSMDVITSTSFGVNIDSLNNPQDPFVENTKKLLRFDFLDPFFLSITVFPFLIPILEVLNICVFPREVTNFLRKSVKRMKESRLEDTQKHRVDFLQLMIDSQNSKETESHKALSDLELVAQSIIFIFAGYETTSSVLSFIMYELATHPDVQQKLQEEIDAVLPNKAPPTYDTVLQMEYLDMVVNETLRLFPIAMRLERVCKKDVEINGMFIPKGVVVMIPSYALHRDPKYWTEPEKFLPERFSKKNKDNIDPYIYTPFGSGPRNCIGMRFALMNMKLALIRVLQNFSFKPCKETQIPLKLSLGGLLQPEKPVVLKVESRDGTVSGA
Plasma kallikrein, sequence (P03952 20-390 limits assumed): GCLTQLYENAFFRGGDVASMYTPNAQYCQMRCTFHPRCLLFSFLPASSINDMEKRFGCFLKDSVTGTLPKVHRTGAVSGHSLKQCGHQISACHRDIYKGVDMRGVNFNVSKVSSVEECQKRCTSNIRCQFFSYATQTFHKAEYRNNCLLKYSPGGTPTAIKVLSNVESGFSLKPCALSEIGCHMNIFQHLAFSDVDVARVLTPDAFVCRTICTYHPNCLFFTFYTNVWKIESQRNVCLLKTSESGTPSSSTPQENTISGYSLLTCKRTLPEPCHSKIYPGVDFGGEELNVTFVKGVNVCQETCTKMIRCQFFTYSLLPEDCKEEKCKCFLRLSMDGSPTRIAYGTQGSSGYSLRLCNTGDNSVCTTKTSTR
Plasma kallikrein, sequence (P03952 391-638 limits assumed): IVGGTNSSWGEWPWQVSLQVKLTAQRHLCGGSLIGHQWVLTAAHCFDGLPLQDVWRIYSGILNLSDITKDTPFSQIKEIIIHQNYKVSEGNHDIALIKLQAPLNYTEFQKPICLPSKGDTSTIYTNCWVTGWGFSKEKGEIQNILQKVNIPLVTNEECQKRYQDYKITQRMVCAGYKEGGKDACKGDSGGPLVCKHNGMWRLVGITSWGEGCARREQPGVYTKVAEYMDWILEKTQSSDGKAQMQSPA
Plasminogen, sequence (P00747 97-580 limits assumed): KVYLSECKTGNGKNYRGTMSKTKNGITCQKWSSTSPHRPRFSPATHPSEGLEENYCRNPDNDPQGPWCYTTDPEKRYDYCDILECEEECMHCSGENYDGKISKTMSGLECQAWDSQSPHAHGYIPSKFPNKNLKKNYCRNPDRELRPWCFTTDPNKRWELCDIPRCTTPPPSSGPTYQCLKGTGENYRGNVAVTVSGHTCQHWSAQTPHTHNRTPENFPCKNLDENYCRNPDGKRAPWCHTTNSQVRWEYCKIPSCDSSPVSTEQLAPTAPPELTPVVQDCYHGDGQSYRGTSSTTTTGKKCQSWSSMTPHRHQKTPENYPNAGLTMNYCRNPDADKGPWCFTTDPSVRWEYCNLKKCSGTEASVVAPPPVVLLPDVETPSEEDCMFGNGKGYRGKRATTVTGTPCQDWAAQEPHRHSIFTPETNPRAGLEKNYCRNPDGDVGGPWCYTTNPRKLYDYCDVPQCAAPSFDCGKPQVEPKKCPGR
Plasminogen, sequence (P00747 581-810 limits assumed): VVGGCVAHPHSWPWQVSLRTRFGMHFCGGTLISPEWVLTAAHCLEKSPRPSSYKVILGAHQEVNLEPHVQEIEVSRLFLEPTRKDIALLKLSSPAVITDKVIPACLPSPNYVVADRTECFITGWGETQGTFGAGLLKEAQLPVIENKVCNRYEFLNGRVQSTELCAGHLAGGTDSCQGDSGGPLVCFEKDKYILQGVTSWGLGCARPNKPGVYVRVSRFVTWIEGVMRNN

Turning to `CNC(=O)Cc1cn2c(N3CCN(C(=O)CCS(=O)(=O)c4ccc5cc(Cl)ccc5c4)CC3)cccc2n1`, the 2PT in series [1] was found to be 2 µM. The IC50 (usually the point on the concentration scale where inhibition reaches its midpoint) in [2] was found to be 41 nM.
As for `CN(C)C(=O)Cc1cn2c(N3CCN(C(=O)CCS(=O)(=O)c4ccc5cc(Cl)ccc5c4)CC3)cccc2n1`, the 2PT in series [1] is 2.5 µM. Further, the midpoint of inhibition in series [2], the IC50, lay at 57 nM.
On to `O=C(CCS(=O)(=O)c1ccc2cc(Cl)ccc2c1)N1CCN(c2cccc3ncc(CO)n23)CC1`, for which the 2PT in series [1] came to 1.7 µM. The same compound gave a 50% inhibitory concentration (IC50) in series [2] of 29 nM.
Compound `CN(C(=O)CCS(=O)(=O)c1ccc2cc(Cl)ccc2c1)C1CCN(c2cccc3nccn23)CC1` yielded a half-inhibitory concentration (IC50) in [2] of 840 nM.
For the compound `O=C(CCS(=O)(=O)c1ccc2cc(Cl)ccc2c1)N1CCN(c2ccc3nccn3c2)CC1`, the 2PT in series [1] turned out to be 2.9 µM. This compound came in with a half-maximal inhibitory concentration (IC50) in series [2] of 87 nM.
Take `CC(=O)Nc1cnc2cccc(N3CCN(C(=O)CCS(=O)(=O)c4ccc5cc(Cl)ccc5c4)CC3)n12`: in [1], the 2PT came to 1.8 µM. The compound further displayed an IC50 in series [2] of 24 nM.
As for `CC(O)Cc1cn2c(N3CCN(C(=O)CCS(=O)(=O)c4ccc5cc(Cl)ccc5c4)CC3)cccc2n1` (stereo not given), in [3], the inhibition (usually the change of the read-out against control, counted positive when it falls) at 10 µM turned out to be 33%. Moreover, the 2PT in [4] was determined as 1.5 µM; in [1], 1.1 µM. In [2], this compound had an IC50 of 18 nM. For the same compound, the Ratio in series [5] was 3.2.
On to `NC(=O)Cc1cn2c(N3CCN(C(=O)CCS(=O)(=O)c4ccc5cc(Cl)ccc5c4)CC3)cccc2n1`, for which the 2PT in series [1] turned out to be 2.1 µM. In [2], the midpoint of inhibition, the IC50, lay at 45 nM.
Compound `CC(C)(O)Cc1cn2c(N3CCN(C(=O)CCS(=O)(=O)c4ccc5cc(Cl)ccc5c4)CC3)cccc2n1` showed an inhibition at 10 µM in series [3] of 26%. Besides, the results for the 2PT in [4] and in series [1] were 1.7 µM and 0.86 µM, respectively. The IC50 in [2] is 22 nM. For the same compound, in series [5], the Ratio is reported as 2.4.
Take `O=C(CCS(=O)(=O)c1ccc2cc(Cl)ccc2c1)N1CCN(c2ccn3ccnc3c2)CC1`: the 2PT in series [1] turned out to be 2.2 µM. This compound yielded an IC50 in series [2] of 78 nM.
Take `CC(=N)N1CC[C@H](Oc2ccc([C@H](Cc3ccc4ccc(C(=N)N)cc4c3)C(=O)O)cc2)C1` [DX-9065A]: the 2PT in [1] amounted to 0.81 µM. Also, the outcome in [6] and in series [7] was Active.
In turn, `Nc1cnc2cccc(N3CCN(C(=O)CCS(=O)(=O)c4ccc5cc(Cl)ccc5c4)CC3)n12` returned an inhibition at 10 µM in series [3] of 52%. In addition, the 2PT in series [4] turned out to be 1.5 µM; in [1] it was 0.73 µM. The IC50 in series [2] is 35 nM. In addition, the Ratio in series [5] was found to be 2.4.
As to `O=C(CCS(=O)(=O)c1ccc2cc(Cl)ccc2c1)N1CCN(c2cccc3ncc([N+](=O)[O-])n23)CC1`, the 2PT in series [1] worked out at 3.6 µM. For the same compound, in series [2], the IC50 is 24 nM.
In the case of `CCOC(=O)Cc1cn2c(N3CCN(C(=O)CCS(=O)(=O)c4ccc5cc(Cl)ccc5c4)CC3)cccc2n1`, the 2PT in series [1] was 5.1 µM. The half-maximal inhibitory concentration (IC50) in series [2] was 93 nM.
In series [3], `O=C(CCS(=O)(=O)c1ccc2cc(Cl)ccc2c1)N1CCN(c2cccc3nccn23)CC1` showed an inhibition at 10 µM of 45%. Also, the 2PT in series [4] was determined as 1.7 µM; in series [1], 1.4 µM. The half-maximal inhibitory concentration (IC50) in series [2] was 21 nM. The Ratio in [5] is recorded as 2.5.
As for `Cc1cn2c(N3CCN(C(=O)CCS(=O)(=O)c4ccc5cc(Cl)ccc5c4)CC3)cccc2n1`, the inhibition at 10 µM in series [3] was determined as 58%. Further, the 2PT in series [4] worked out at 1.3 µM; in series [1], 0.96 µM. In series [2], this compound gave an IC50 of 12 nM. Also, the Ratio in series [5] amounted to 2.9.
In series [3], `CC(O)c1cn2c(N3CCN(C(=O)CCS(=O)(=O)c4ccc5cc(Cl)ccc5c4)CC3)cccc2n1` (stereo not given) gave an inhibition at 10 µM of 23%. For the same compound, the 2PT stood at 1.8 µM in [4] and 1.2 µM in [1]. The midpoint of inhibition in series [2], the IC50, lay at 20 nM. In addition, the Ratio in series [5] worked out at 2.5.
As to `CC(C)(O)c1cn2c(N3CCN(C(=O)CCS(=O)(=O)c4ccc5cc(Cl)ccc5c4)CC3)cccc2n1`, the 2PT in series [1] was determined as 2.1 µM. In addition, the 50% inhibitory concentration (IC50) in [2] is 18 nM.
`O=C(CCS(=O)(=O)c1ccc2cc(Cl)ccc2c1)N1CCN(c2cccc3nc(CO)cn23)CC1`: the figures for the AUC in [8] and in [22] were 2260 ng·h/mL and 730 ng·h/mL, respectively. The compound also yielded an inhibition at 10 µM in series [3] of 15%. Further, in [9], the concentration at 5 min was found to be 540 ng/mL. For the same compound, the inhibition constant (Ki) – broadly, a dissociation constant, usually derived from enzyme kinetics or from competition with a known ligand – was 14 µM in [10]; above 60 µM in series [11]; 960 nM in series [12]; 8 nM in [2]; above 60 µM in series [16]; above 60 µM in [20]. Moreover, the peak concentration (Cmax) (in general, the highest concentration seen after dosing) in series [13] worked out at 500 ng/mL. Besides, the 2PT in series [4] and in [1] was 1.4 µM throughout. For the same compound, the bioavailability (usually dose-corrected exposure relative to a reference, in per cent) in series [14] is 30.5%. For the same compound, the clearance (as a rule, the rate of elimination divided by the concentration) in series [15] is 7.33 mL/min/kg. In [2], this compound returned an IC50 of 9 nM. The MRT (as a rule, a mean duration of stay, worked out from the concentration-time curve) was determined as 3.6 h in series [17] and 1.97 h in [18]. The Tmax (usually the time from dosing to the highest level) in series [19] is 1.33 h. The Vd in series [21] turned out to be 0.81 L/kg. The Ratio in [5] amounted to 1.3.
